This series in a line: Toxicity liver stage against HepG2, at 10uM. The format is cell-based. Also on record: test concentration 10 uM, cell line HepG2-A16-CD81EGFP. The conditions noted are these: human, HepG2-A16-CD81EGFP cells; read-out: INHIBITION
The method, boiled down: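 Uninfected HepG2-A16-CD81EGFP cells, 3 × 10^3 per well, 1536-well, plated on prespotted compound at 10 μM final, parasite-free screening media added to match infected plates; puromycin 10 μM positive, DMSO 0.5% negative; run in parallel with 48 h PbLuc assay at 37 °C, 5% CO2; viability by CellTiter-Glo luminescence, normalized to controls.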
For `Cc1ccc(C(C)N(C)Cc2nc3c(cnn3C)c(=O)[nH]2)cc1` (stereo unspecified), the cytotoxicity at 10 µM was -3.91%.

`COCc1nc(N2CCC(CCO)CC2)c2cnn(C)c2n1`: the cytotoxicity at 10 µM worked out at 1.22%.

In the case of `CCS(=O)(=O)Nc1ccc(C(=O)NCCCN2CCCC2)cc1`, the cytotoxicity at 10 µM was found to be 1.83%.

As for `CC1=Nc2c(c(=O)[nH]n2C(C)C)C(c2ccc3c(c2)OCCO3)S1` (stereo unspecified), the cytotoxicity at 10 µM was -1.01%.

`NCCn1cc(C(=O)N2CCCCCC2c2ccco2)nn1` (stereo unspecified): the cytotoxicity at 10 µM is -4.94%.

Regarding `CCN1CCCC(O)(CNCc2ccccc2F)C1` (stereo unspecified), the cytotoxicity at 10 µM was -5.66%.

As to `Cc1nccn1-c1cc(CNC(=O)CCC2CCCO2)ccn1` (stereo unspecified), the cytotoxicity at 10 µM was -3.09%.

Regarding `CCn1ccnc1CN1CCCN(C(=O)c2cc(C)nn2CC)CC1`, the cytotoxicity at 10 µM was -5.89%.

As to `OCC1CCCN(Cc2c(C3CCCC3)[nH]c3ncccc23)C1` (stereo unspecified), the cytotoxicity at 10 µM is 6.35%.

In the case of `COC(=O)C1CN(CC(=O)Nc2ccccc2Cl)c2ccccc21` (stereo unspecified), the cytotoxicity at 10 µM was found to be 14.3%.

As for `Cc1cc(C(=O)NCc2cnn(C)c2C)nc(N2CCCCCC2)n1`, the cytotoxicity at 10 µM was 2.01%.

In the case of `COCCN(C/C=C/c1ccccc1)Cc1[nH]cnc1C`, the cytotoxicity at 10 µM is 10.3%.

With `Cc1nn(C)cc1C(=O)NC(CC(C)C)C(=O)Nc1cc[nH]n1` (stereo unspecified), the cytotoxicity at 10 µM is -2.33%.

Take `Cc1ccc(N2CCC3(CCN(Cc4nccs4)CC3)CC2)nn1`: the cytotoxicity at 10 µM came out at 10.6%.

For the compound `CC(C)OCCn1nnnc1Cc1ccc(Br)cc1`, the cytotoxicity at 10 µM is -5.58%.

Consider `Cc1cc(-c2cnc(N3CCNC(=O)C3)nc2-c2ccc(C)o2)on1`, for which the cytotoxicity at 10 µM is -5.77%.

In the case of `CCO[C@H]1CC[C@H]2[C@H]1OCCN2C(=O)COc1ccccc1`, the cytotoxicity at 10 µM is -94%.

As to `CCNC(=O)N(C)Cc1ccc(SC)c(OC)c1`, the cytotoxicity at 10 µM is -13.1%.

As for `CC[C@H]1CN(C(=O)c2ccc(-n3cnnc3)nc2)CC[C@@]1(C)O`, the cytotoxicity at 10 µM is -11.9%.

For `c1nc(NCc2cc3n(n2)CCN(C2CCCCC2)C3)c2nc[nH]c2n1`, the cytotoxicity at 10 µM amounted to 24.2%.

Take `COC[C@@H]1CCC[C@]12CN(Cc1ccco1)CCO2`: the cytotoxicity at 10 µM is -4.89%.

For `Cc1ccc(NC(=O)[C@H]2C[C@H](C(=O)O)CN(CC(C)C)C2)cn1`, the cytotoxicity at 10 µM turned out to be 9.9%.

With `CN(Cc1ccccc1O)C(=O)NC1CCCN(c2ncccn2)C1` (stereo unspecified), the cytotoxicity at 10 µM is -0.421%.

In the case of `Cc1nc(CN2CCN(C(=O)CCc3ccco3)CC2)cs1`, the cytotoxicity at 10 µM was -4.39%.

Turning to `CCNc1c(NC(=O)C2CC2)c(=O)oc2ccccc12`, the cytotoxicity at 10 µM was -5.99%.

Consider `Cc1nc(C)c(CCNC(Cc2ccncc2)C(F)(F)F)s1` (stereo unspecified), for which the cytotoxicity at 10 µM is -4.96%.

In the case of `CN(C)C(CNC(=O)c1[nH]nc(C2CC2)c1Br)C1CC1` (stereo unspecified), the cytotoxicity at 10 µM was -4.14%.

Turning to `COCC(NC(=O)c1cc(NC(C)=O)ccc1Cl)c1ccccn1` (stereo unspecified), the cytotoxicity at 10 µM was -12.1%.

Turning to `CSCc1nc(CCNC(=O)C(N)c2c(C)n[nH]c2C)cs1` (stereo unspecified), the cytotoxicity at 10 µM was -3.95%.

For the compound `Cc1ncsc1C(=O)NC1CCN(Cc2ccc(C(N)=O)cc2)CC1`, the cytotoxicity at 10 µM is -15%.

For `Cc1nn(-c2ccccc2)c(C)c1-c1ccnc(N2CCC(O)CC2)n1`, the cytotoxicity at 10 µM was -1.74%.

Consider `O=C(O)c1ccc(COc2cccc(Cl)c2)s1`, for which the cytotoxicity at 10 µM was 8.96%.

Turning to `O=C1C(Nc2ncccn2)CCN1c1ccccc1OC(F)F` (stereo unspecified), the cytotoxicity at 10 µM came out at 2.88%.

For `CC(C)(C)C(O)CN1CCN(CC(=O)NC2CCOCC2)CC1` (stereo unspecified), the cytotoxicity at 10 µM was -8.06%.

`O=C1C[C@H]2[C@@H](CCN2Cc2ccccn2)N1Cc1cccnc1`: the cytotoxicity at 10 µM worked out at 4.88%.

Turning to `Cc1csc([C@H]2C[C@@H]3CCN(C(=O)c4cnccn4)C[C@H]3O2)n1`, the cytotoxicity at 10 µM worked out at 1.07%.

In the case of `Cc1sc(Br)cc1S(=O)(=O)NCCCN`, the cytotoxicity at 10 µM came out at 0.973%.

For the compound `C1CN(c2nc(C3CC3)ns2)CCO1`, the cytotoxicity at 10 µM is -2.4%.

Consider `O=c1c(NCc2ccncc2)c(NCC(O)CN2CCOCC2)c1=O` (stereo unspecified), for which the cytotoxicity at 10 µM is -44%.

On to `Fc1ccc(C2CCCCN2Cc2cc(-c3ccccn3)no2)cc1` (stereo unspecified), for which the cytotoxicity at 10 µM is -3.88%.

Consider `COc1cc(N2CCc3ncnc(-c4cnn(C)c4)c3CC2)ncn1`, for which the cytotoxicity at 10 µM stood at 8.46%.

With `Cc1cncc(C2CCCN(C(=O)c3ccc(C)[nH]c3=O)C2)n1` (stereo unspecified), the cytotoxicity at 10 µM came to 5.37%.

As to `Cc1cc(C)n(CC2CCCN2C(=O)CCCNc2ncccn2)n1` (stereo unspecified), the cytotoxicity at 10 µM is -19%.

On to `C[C@H]1C[C@@H]2CCN(C(=O)c3cccn3C)C[C@H]2O1`, for which the cytotoxicity at 10 µM was found to be 10.1%.

Regarding `COc1ccc(CN2C[C@@H]3C[C@H](C(=O)Nc4cccnc4)[C@H](C2)O3)cc1`, the cytotoxicity at 10 µM is -72.4%.

Regarding `CC(=O)N1CCN(C(=O)CN2CCCC2c2c(C)nn(C)c2C)CC1` (stereo unspecified), the cytotoxicity at 10 µM was 6.34%.

As for `Cc1nc(-c2ccc(Cl)s2)sc1C(=O)N(C)CC(N)=O`, the cytotoxicity at 10 µM was -7.08%.

On to `CN1CC[C@H](N(Cc2ccccc2)Cc2ccccc2)C[C@H](O)C1`, for which the cytotoxicity at 10 µM is -5.96%.

For `CCCN1CCC2(C1)c1ccccc1S(=O)(=O)N2C` (stereo unspecified), the cytotoxicity at 10 µM is 9.04%.

Consider `Nc1cc(C(=O)NC2CCCN(CCCc3ccccc3)C2)ccn1` (stereo unspecified), for which the cytotoxicity at 10 µM is 8.01%.

On to `CCCC(Nc1nc(COCC)nc2c1CCNCC2)c1nccn1C` (stereo unspecified), for which the cytotoxicity at 10 µM is -10.3%.

As to `Cc1n[nH]c(-c2ccc(NC(=O)C(C)N3CCN(C)CC3)cc2)n1` (stereo unspecified), the cytotoxicity at 10 µM is 6.03%.

With `CC(Cc1cn(CCc2nnn[nH]2)nn1)c1ccccc1` (stereo unspecified), the cytotoxicity at 10 µM stood at 3.78%.

Consider `CCS(=O)(=O)NCc1cc(Br)c(OC)c(OC)c1`, for which the cytotoxicity at 10 µM was -6.83%.

As for `O=C(CN1CC(n2cccn2)C1)NCCc1ccc(F)cc1`, the cytotoxicity at 10 µM was -14.3%.

Consider `CCc1nnc2n1CCN(CC(=O)Nc1cc(C(C)(C)C)nn1C)C2`, for which the cytotoxicity at 10 µM is -5.77%.

Take `Cc1cc(C2CCCN2C(=O)COc2ccc(CC#N)cc2)no1` (stereo unspecified): the cytotoxicity at 10 µM was -38.9%.

In the case of `COc1ccc(OCC(O)CN2CCN(c3nccs3)CC2)cc1` (stereo unspecified), the cytotoxicity at 10 µM was -3.82%.

As for `O=C(CCc1ccsc1)Nc1ccnn1C1CCS(=O)(=O)C1` (stereo unspecified), the cytotoxicity at 10 µM came to 9.01%.

For `COc1ncccc1NC(=O)C1CC(=O)N(Cc2ccccn2)C1` (stereo unspecified), the cytotoxicity at 10 µM was -1.2%.

Take `CCn1cc(S(=O)(=O)NC2(CN3CCOCC3)CCCCC2)c(C)n1`: the cytotoxicity at 10 µM was 1.88%.

Take `COc1ccccc1-c1csc(-c2cccc(C(=O)O)c2)n1`: the cytotoxicity at 10 µM came out at 12.3%.

In the case of `COCCN1CCN(CC(=O)N(C)Cc2ccsc2)CC1C` (stereo unspecified), the cytotoxicity at 10 µM is -127%.

With `COc1cc(S(=O)(=O)N2CCc3cc(Br)ccc32)cc(C(=O)O)c1OC`, the cytotoxicity at 10 µM is -15.9%.

For the compound `O=C(NCC(F)(F)F)C1CN(C(=O)c2cnccn2)C1`, the cytotoxicity at 10 µM is 2.24%.

In the case of `O=C(c1ncn2c1CNS(=O)(=O)c1ccccc1-2)N1CC=CC1`, the cytotoxicity at 10 µM is 10.5%.

Consider `CCOCC1CN(C(=O)c2cccs2)Cc2nn(C)cc21` (stereo unspecified), for which the cytotoxicity at 10 µM is -1.63%.

For the compound `CCN(Cc1cccc2c1OCO2)C(=O)Nc1cn[nH]c1`, the cytotoxicity at 10 µM is -17.2%.

On to `CCN1CCOCC12CCN(c1nccs1)CC2`, for which the cytotoxicity at 10 µM is -107%.

In the case of `Cc1nc(CCN(C)C(=O)CCNC(=O)c2ccccc2F)no1`, the cytotoxicity at 10 µM was found to be 6.35%.

Turning to `O=C(O)CNc1cc(-c2nccnc2N2CCCC2)c2cc[nH]c2n1`, the cytotoxicity at 10 µM worked out at 4.9%.

Consider `c1cnc(N2C[C@H]3CCN(CC4CC4)C[C@H]3C2)cn1`, for which the cytotoxicity at 10 µM is -108%.

Take `COc1c(CNC2CCc3ccccc32)c(C(C)C)nn1C` (stereo unspecified): the cytotoxicity at 10 µM amounted to 0.441%.

In the case of `Cc1cccc(CN2Cc3nccn3CC(CN3CCOCC3)C2)c1` (stereo unspecified), the cytotoxicity at 10 µM is -75.2%.

Take `c1ccc(-c2nc(CN3CCn4c(nnc4C4CC4)C3)cs2)cc1`: the cytotoxicity at 10 µM is -3.92%.

With `c1ccc(Cn2cc(CNCC3CNc4ccnn4C3)cn2)cc1` (stereo unspecified), the cytotoxicity at 10 µM is -11.6%.

As for `COCc1cnc2n1CCN(C(=O)C1=CCCCC1)C2C` (stereo unspecified), the cytotoxicity at 10 µM is -2.93%.

Take `O=C(c1ncccn1)N1CCC[C@]2(C[C@@H](Oc3ncccc3F)CO2)C1`: the cytotoxicity at 10 µM was -4.28%.

Regarding `O=C(c1ccc2c(c1)OCO2)N1CCN(c2cnccn2)CC1`, the cytotoxicity at 10 µM is -7.1%.

Turning to `COc1c(C2CCCN2C(=O)c2cc(C)on2)c(C)nn1C` (stereo unspecified), the cytotoxicity at 10 µM amounted to 0.407%.

As for `CS(=O)(=O)N1C[C@H]2CC[C@@H](C1)N(Cc1ccc3nsnc3c1)C2`, the cytotoxicity at 10 µM was 3.18%.

Consider `Cc1cc2ccccc2n1CCC(=O)N1CCCC(O)(CN(C)C)CC1` (stereo unspecified), for which the cytotoxicity at 10 µM is -1.88%.

For the compound `CN(Cc1ccsc1)C(=O)CN1CCOC(Cn2cncn2)C1` (stereo unspecified), the cytotoxicity at 10 µM is -1.14%.

With `O=C1CC2(CCN(C(=O)Cc3cc4c(cc3Cl)OCCO4)C2)C(=O)N1` (stereo unspecified), the cytotoxicity at 10 µM turned out to be 12.7%.

For `CCn1nccc1CNC(=O)C1CC1`, the cytotoxicity at 10 µM was -12.2%.

Turning to `O=S1(=O)NC(c2ccnc(N3CCOCC3)n2)=Nc2ccccc21`, the cytotoxicity at 10 µM came out at 10.8%.

As to `CCCc1nnc(N2CCC(N3CCCC(O)C3)CC2)o1` (stereo unspecified), the cytotoxicity at 10 µM stood at 13.6%.

`CCn1cc(CNCC(c2ccc(C)s2)N2CCOCC2)cn1` (stereo unspecified): the cytotoxicity at 10 µM was -8.65%.

On to `O=C(O)[C@]12CCCN(Cc3ccco3)C[C@H]1CN(c1ncccn1)C2`, for which the cytotoxicity at 10 µM came out at 7.34%.

Regarding `CC(CN1CCC2(CC1)N=C(N(C)C)NC2=O)c1ccccc1` (stereo unspecified), the cytotoxicity at 10 µM is 2.92%.

Turning to `CCn1c(CN2CCN(C(=O)C3CCC3)CC2)nc2c(F)cccc21`, the cytotoxicity at 10 µM was -3.78%.

`CN(C)C(=O)CN(C)C(=O)c1csc(Br)c1`: the cytotoxicity at 10 µM stood at 12.3%.

Take `Cn1nc(C(=O)N2CCCCC2c2nc3cc(F)ccc3[nH]2)ccc1=O` (stereo unspecified): the cytotoxicity at 10 µM is -18.2%.

Take `CN(C)CCN(C)C(=O)NC1CCC(Oc2ccccc2C#N)CC1` (stereo unspecified): the cytotoxicity at 10 µM was -21.8%.

As for `Cc1noc(C)c1CS(=O)(=O)CC(=O)N1c2ccccc2CC1C` (stereo unspecified), the cytotoxicity at 10 µM was determined as 3.53%.

Turning to `COc1ccc(-n2ncc3c2NC(=O)CSC3C(C)C)cc1` (stereo unspecified), the cytotoxicity at 10 µM was 17.4%.

The values above are taken from ChEMBL document CHEMBL4513216, “Probing the Open Global Health Chemical Diversity Library for Multistage-Active Starting Points for Next-Generation Antimalarials” (ACS Infect Dis, 2020).
